Reference: ChEMBL document CHEMBL3351316, “Scaffold hopping approach on the route to selective tankyrase inhibitors” (Eur J Med Chem, 2014)

Experiments:
[1] = molecular target: T1, Poly [ADP-ribose] polymerase tankyrase-2 (Homo sapiens, UniProt Q9H2K2); assay: Inhibition of GST-tagged human recombinant TNKS2 incubated for 1 hr using NAD+, biotinylated NAD+ and activated DNA by luminescence based assay
T1 sequence (Q9H2K2 whole entry): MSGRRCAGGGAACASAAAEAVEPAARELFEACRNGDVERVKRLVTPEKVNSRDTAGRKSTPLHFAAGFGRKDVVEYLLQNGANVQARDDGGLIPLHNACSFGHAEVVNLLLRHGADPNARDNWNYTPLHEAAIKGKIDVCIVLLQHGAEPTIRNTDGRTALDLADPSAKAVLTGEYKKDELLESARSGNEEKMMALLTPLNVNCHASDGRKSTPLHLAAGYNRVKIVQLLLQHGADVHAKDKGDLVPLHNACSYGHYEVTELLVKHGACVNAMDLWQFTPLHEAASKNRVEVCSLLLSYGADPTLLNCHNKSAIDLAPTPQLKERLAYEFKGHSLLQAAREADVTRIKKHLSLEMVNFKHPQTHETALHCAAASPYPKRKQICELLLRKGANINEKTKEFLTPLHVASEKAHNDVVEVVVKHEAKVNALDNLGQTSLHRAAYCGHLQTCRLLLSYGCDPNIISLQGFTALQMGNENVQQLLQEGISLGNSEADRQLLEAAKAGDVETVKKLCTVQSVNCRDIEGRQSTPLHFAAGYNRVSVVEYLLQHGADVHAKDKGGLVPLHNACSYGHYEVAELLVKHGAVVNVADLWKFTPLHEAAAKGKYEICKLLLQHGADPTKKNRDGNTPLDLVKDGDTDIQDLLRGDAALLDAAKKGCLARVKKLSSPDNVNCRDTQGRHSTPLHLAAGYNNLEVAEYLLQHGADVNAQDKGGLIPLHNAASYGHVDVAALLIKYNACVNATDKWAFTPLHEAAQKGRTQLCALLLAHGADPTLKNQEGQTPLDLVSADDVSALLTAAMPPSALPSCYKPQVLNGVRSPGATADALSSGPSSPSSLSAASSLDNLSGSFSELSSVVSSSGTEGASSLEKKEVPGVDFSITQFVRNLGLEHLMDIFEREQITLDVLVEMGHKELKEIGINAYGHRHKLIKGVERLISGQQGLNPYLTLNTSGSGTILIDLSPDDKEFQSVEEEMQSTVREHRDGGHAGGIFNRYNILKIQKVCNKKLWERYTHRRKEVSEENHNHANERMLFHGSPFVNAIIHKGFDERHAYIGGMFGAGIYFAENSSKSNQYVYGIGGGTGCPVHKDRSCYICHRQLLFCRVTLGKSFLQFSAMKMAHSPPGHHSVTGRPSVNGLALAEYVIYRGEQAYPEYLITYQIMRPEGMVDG

[2] = molecular target: T2, Protein mono-ADP-ribosyltransferase TIPARP (Homo sapiens) (UniProt Q7Z3E1); assay: Inhibition of human recombinant PARP7 at 10 uM incubated for 1 hr using NAD+, biotinylated NAD+ and activated DNA by luminescence based assay
T2 sequence (whole entry): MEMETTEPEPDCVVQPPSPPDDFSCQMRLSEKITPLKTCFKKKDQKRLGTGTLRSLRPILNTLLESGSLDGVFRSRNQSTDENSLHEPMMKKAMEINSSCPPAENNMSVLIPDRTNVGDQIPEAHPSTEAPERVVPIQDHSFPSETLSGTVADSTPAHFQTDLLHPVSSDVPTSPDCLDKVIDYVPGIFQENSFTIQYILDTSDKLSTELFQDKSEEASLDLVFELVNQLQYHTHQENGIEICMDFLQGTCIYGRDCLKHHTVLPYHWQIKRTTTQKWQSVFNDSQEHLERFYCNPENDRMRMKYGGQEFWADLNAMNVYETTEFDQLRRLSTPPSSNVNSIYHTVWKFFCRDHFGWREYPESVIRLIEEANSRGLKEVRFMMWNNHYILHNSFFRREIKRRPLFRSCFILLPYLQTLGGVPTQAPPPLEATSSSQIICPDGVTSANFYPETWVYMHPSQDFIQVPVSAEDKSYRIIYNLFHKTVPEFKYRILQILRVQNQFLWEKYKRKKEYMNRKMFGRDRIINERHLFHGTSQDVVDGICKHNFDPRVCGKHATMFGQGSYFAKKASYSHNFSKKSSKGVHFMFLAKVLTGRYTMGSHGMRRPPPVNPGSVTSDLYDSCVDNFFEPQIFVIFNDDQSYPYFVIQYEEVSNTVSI
In short: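 Recombinant PARP enzyme reactions were run in duplicate for 1 h at rt on histone-coated plates in Tris·HCl pH 8.0 buffer with NAD+, biotinylated NAD+ and activated DNA. Detection used streptavidin-HRP for 30 min at rt, then a chemiluminescent developer. % inhibition = 100 − % activity, scaled between the no-compound (100%) and no-enzyme (0%) signals.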

In the case of `CC(C)(C)c1ccc(-c2nc3c(sc4ccccc43)c(=O)[nH]2)cc1`, the IC50 [1] is reported as 28.6 nM and the inhibition [2] is reported as 7%.
